# Assay results reported in ChEMBL document CHEMBL1145195 (J Med Chem, 2005).
# Legend:
# Prothrombin = Prothrombin (Homo sapiens, UniProt P00734); assay: Binding affinity against human thrombin
# Caco-2 [1] = assay: Apparent cell permeability in Caco-2 cell line; format: functional, cell-based; settings: Homo sapiens
# Serine protease 1 = Serine protease 1 (Homo sapiens, UniProt P07477); assay: Binding affinity determined against human trypsin
# Coagulation factor X [2] = biological target: T1, Coagulation factor X (Homo sapiens, UniProt P00742); assay: Binding affinity against human Coagulation factor Xa
# Target sequence in this assay (P00742 41-179 limits assumed): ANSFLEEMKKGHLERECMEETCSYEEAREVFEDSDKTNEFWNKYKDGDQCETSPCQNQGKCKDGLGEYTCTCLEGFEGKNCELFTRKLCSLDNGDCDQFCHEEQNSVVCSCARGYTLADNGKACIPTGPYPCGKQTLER
# Target sequence in this assay (P00742 235-488 limits assumed): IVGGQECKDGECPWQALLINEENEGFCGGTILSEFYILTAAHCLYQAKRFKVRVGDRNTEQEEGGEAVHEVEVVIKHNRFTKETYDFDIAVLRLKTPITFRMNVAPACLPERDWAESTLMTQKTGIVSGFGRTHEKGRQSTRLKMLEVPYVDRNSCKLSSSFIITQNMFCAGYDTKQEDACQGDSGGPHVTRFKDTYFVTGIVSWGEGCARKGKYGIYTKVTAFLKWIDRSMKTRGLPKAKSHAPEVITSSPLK
# [3] = Activated partial thromboplastin time was determined in human plasma; format: functional
# Method in brief: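 Pooled human plasma obtained by centrifugation at 2000g for 10 min, kept on ice. Inhibitor taken from a 10 mM DMSO stock, diluted in plasma, held on ice. Five to seven concentrations, each in duplicate. Alexin aPTT reagent added after plasma warmed 1 min at 37 °C. Clotting time compared with control plasma; the concentration doubling aPTT is reported.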
# [4] = Half life in dogs upon 0.4 mg/kg intravenous administration; format: ADME, organism-based, Canis lupus familiaris; parameters: dose 0.4 mg/kg, route intravenous; settings: dog, in vivo
# Method in brief: (§1)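 Dogs dosed with the compounds as TFA salts in an N-in-1 (cassette) format, 0.4 mg/kg intravenously and 0.2 mg/kg orally.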
# Coagulation factor XI = Coagulation factor XI (Homo sapiens, UniProt P03951); assay: Binding affinity determined against coagulation factor XI
# Sequence of Coagulation factor XI (P03951 19-387 limits assumed): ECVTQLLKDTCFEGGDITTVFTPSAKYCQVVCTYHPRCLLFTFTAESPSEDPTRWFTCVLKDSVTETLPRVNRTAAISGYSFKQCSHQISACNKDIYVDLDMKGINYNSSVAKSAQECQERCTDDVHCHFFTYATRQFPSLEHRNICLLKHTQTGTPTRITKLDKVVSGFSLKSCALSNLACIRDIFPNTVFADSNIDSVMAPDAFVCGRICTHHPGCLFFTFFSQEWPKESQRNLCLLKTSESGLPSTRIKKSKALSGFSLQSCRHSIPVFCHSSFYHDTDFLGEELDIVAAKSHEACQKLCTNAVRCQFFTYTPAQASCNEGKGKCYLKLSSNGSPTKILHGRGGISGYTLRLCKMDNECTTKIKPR
# Sequence of Coagulation factor XI (P03951 388-625 limits assumed): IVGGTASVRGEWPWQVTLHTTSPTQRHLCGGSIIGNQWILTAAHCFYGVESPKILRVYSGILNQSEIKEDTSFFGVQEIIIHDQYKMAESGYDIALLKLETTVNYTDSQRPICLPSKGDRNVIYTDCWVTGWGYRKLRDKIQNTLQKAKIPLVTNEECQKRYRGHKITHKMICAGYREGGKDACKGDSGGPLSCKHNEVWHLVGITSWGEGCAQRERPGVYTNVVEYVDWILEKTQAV
# Method in brief: (§2)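 Absorbance at 405 nm followed for 30 min. Percent activity taken from rates against no-inhibitor controls, then converted to Ki using Km and substrate concentration. Run in duplicate alongside internal standards.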
# [5] = Binding affinity of compound was determined against rabbit plasma protein; format: ADME, cell-free, Oryctolagus cuniculus
# Method in brief: (§3)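 Human or rabbit plasma protein binding determined by equilibrium dialysis.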
# [6] = Oral bioavailability of compound was determined in dogs upon 0.2 mg/kg administration; format: ADME, organism-based, Canis lupus familiaris; settings: dog, in vivo; method in brief: as §1
# Caco-2 [7] = assay: Apparent permeability in Caco-2 (human carcinoma) cells
# [8] = Binding affinity against human plasma protein was determined; format: ADME, cell-free; method in brief: as §3
# [9] = biological target: Vitamin K-dependent protein C (Homo sapiens, UniProt P04070); assay: Binding affinity determined against human activated protein C; method in brief: as §2
# Sequence of Vitamin K-dependent protein C (P04070 43-197 limits assumed): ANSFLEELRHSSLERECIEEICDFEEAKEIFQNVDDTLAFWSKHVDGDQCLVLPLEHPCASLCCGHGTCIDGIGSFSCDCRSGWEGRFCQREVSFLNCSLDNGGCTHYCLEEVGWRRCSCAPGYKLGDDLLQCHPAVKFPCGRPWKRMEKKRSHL
# Sequence of Vitamin K-dependent protein C (P04070 212-461 limits assumed): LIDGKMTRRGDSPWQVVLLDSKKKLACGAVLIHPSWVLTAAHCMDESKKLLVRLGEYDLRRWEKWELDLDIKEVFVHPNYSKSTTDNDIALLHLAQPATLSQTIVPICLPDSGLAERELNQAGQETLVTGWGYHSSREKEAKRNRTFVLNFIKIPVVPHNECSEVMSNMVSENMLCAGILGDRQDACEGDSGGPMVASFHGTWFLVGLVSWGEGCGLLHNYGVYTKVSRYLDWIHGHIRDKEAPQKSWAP
# [10] = Steady state volume of distribution in dogs upon 0.4 mg/kg intravenous administration; format: ADME, organism-based, Canis lupus familiaris; parameters: dose 0.4 mg/kg, route intravenous; settings: dog, in vivo, read-out: Vdss; method in brief: as §1
# [11] = Oral bioavailability in dogs at 0.2 mg/kg (n=2); format: ADME, organism-based, Canis lupus familiaris; settings: dog, in vivo
# Method in brief: (§4)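 Dog pharmacokinetics with compounds given as TFA salts in an N-in-1 (cassette) format, at 0.4 mg/kg intravenously and 0.2 mg/kg orally.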
# [12] = biological target: Urokinase-type plasminogen activator (Homo sapiens, UniProt P00749); assay: Binding affinity determined against human urokinase
# Coagulation factor IX = Coagulation factor IX (Homo sapiens, UniProt P00740); assay: Binding affinity against human Coagulation factor IX
# Sequence of Coagulation factor IX (P00740 47-191 limits assumed): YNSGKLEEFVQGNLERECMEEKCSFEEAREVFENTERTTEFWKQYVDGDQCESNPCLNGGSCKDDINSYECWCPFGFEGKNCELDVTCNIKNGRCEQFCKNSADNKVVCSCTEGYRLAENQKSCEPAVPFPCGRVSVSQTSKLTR
# Sequence of Coagulation factor IX (P00740 227-461 limits assumed): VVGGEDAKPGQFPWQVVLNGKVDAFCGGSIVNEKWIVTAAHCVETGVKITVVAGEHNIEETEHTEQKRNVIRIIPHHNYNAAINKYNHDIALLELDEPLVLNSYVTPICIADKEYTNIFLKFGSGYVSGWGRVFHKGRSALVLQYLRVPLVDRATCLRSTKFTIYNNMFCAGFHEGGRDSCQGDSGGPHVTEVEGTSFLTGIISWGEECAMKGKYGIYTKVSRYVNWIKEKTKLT
# Chymotrypsinogen B = Chymotrypsinogen B (Homo sapiens, UniProt P17538); assay: Binding affinity determined against human Chymotrypsin; method in brief: as §2
# Sequence of Chymotrypsinogen B (P17538 34-164 limits assumed, other chains not shown): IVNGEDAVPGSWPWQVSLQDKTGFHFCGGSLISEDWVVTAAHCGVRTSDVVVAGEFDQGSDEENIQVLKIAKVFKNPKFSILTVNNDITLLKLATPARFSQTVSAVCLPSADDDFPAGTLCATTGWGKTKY
# Sequence of Chymotrypsinogen B (P17538 167-263 limits assumed, other chains not shown): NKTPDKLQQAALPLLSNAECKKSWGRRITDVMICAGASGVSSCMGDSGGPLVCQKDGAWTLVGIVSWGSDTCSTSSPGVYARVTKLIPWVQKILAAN
# Coagulation factor VII = biological target: T2, Coagulation factor VII (Homo sapiens, UniProt P08709); assay: Binding affinity against human Coagulation factor VII
# T2 sequence (P08709 whole entry): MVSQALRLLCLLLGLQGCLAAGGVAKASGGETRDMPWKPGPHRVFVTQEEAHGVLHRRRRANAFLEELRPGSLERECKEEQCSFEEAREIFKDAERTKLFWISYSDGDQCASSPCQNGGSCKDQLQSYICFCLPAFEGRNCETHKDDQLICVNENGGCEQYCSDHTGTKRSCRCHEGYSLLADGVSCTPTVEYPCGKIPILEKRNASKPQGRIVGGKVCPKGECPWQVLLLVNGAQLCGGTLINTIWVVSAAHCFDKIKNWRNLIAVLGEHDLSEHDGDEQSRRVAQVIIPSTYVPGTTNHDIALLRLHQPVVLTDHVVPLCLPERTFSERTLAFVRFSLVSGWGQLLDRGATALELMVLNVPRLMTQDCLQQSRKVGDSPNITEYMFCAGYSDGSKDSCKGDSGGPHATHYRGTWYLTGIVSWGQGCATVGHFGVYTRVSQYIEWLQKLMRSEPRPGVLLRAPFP
# [13] = Binding affinity of compound was determined against human plasma protein; format: ADME, cell-free; method in brief: as §3
# [14] = Steady state volume of distribution in dogs at 0.4 mg/kg intravenous administration; format: ADME, organism-based, Canis lupus familiaris; parameters: dose 0.4 mg/kg, route intravenous; settings: dog, in vivo, read-out: Vdss; method in brief: as §4
# [15] = Half life period in dogs at 0.4 mg/kg intravenous administration; format: ADME, organism-based, Canis lupus familiaris; parameters: dose 0.4 mg/kg, route intravenous; settings: dog, in vivo; method in brief: as §4
# [16] = Clearance in dogs at 0.4 mg/kg intravenous administration; format: ADME, organism-based, Canis lupus familiaris; parameters: dose 0.4 mg/kg, route intravenous; settings: dog, in vivo; method in brief: as §4
# [17] = Oral bioavailability of compound was determined in dogs upon administration of 0.2 mg/kg; format: ADME, organism-based, Canis lupus familiaris; settings: dog, in vivo; method in brief: as §4
# Coagulation factor X [18] = biological target: T1, Coagulation factor X; assay: Binding affinity against blood clotting factor X
# Target sequence in this assay (P00742 whole entry, looked up): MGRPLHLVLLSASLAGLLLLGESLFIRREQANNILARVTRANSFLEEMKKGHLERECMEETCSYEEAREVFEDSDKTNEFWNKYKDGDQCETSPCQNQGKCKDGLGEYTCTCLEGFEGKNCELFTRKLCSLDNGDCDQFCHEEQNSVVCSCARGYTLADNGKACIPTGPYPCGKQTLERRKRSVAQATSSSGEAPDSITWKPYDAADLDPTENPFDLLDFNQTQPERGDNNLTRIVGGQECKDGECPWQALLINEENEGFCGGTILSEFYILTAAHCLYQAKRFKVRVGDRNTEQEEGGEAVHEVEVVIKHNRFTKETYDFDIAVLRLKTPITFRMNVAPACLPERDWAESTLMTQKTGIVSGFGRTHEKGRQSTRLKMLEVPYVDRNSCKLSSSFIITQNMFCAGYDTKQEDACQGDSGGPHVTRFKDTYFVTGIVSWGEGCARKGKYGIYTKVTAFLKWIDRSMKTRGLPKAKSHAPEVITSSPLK
# Sequence of Serine protease 1 (P07477 whole entry): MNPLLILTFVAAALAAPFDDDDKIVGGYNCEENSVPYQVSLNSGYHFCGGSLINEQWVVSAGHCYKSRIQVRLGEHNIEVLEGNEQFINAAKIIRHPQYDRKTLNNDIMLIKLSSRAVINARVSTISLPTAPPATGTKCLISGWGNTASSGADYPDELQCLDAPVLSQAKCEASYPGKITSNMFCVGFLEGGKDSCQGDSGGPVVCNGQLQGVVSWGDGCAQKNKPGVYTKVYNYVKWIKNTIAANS
Structure (SMILES),Ki (Prothrombin) [nM],Ki (Coagulation factor X [2]) [nM],Permeability (Caco-2 [1]) [×10⁻⁶ cm/s],Ki (Serine protease 1) [nM],concentration doubling aPTT [3] [µM],further results
Nc1noc2ccc(-n3nc(C(F)(F)F)cc3C(=O)Nc3ccc(C(=O)N4CCCC4)cc3F)cc12,8000,0.92,24.9,> 5200,13.8,
Nc1noc2ccc(-n3nc(C(F)(F)F)cc3C(=O)Nc3ccc(-n4ccnc4CO)cc3F)cc12,1700,1,0.1,,,
CN(C)Cc1nccn1-c1ccc(NC(=O)c2cc(C(F)(F)F)nn2-c2ccc3onc(N)c3c2)c(F)c1.Cl [RAZAXABAN HYDROCHLORIDE],,,,,,half-life [4]: 3.4 h; Ki (Coagulation factor XI): > 12000 nM; Binding [5]: 93.4%; bioavailability [6]: 84%; ID50 (Oryctolagus cuniculus): 1.6 µmol/kg/h; Permeability (Caco-2 [7]): 5.56 ×10⁻⁶ cm/s; Binding [8]: 90.5%; Ki [9]: 19700 nM; Vd [10]: 5.3 L/kg
Cc1nccn1-c1ccc(NC(=O)c2cc(C(F)(F)F)nn2-c2ccc3onc(N)c3c2)c(C#N)c1,,0.52,< 0.1,,,
CS(=O)(=O)c1ccccc1-c1ccc(NC(=O)c2cc(C(F)(F)F)nn2-c2cccc(CN)c2)c(F)c1,,,,,,ID50 (Oryctolagus cuniculus): 1.1 µmol/kg/h; Ki [12]: > 17000 nM; Ki (Chymotrypsinogen B): > 17000 nM
Cn1ccnc1-c1ccc(NC(=O)c2cc(C(F)(F)F)nn2-c2ccc3onc(N)c3c2)c(F)c1,34,0.51,4.69,> 2500,9.4,
CCc1nccn1-c1ccc(NC(=O)c2cc(C(F)(F)F)nn2-c2ccc3onc(N)c3c2)c(F)c1,,0.73,3.32,,14.3,Binding [13]: 95%
COc1cc(-n2ccnc2C)ccc1NC(=O)c1cc(C(F)(F)F)nn1-c1ccc2onc(N)c2c1,200,2.8,,,,
CNCc1nccn1-c1ccc(NC(=O)c2cc(C(F)(F)F)nn2-c2ccc3onc(N)c3c2)c(F)c1,1700,0.17,0.2,,5.9,Vd [14]: 4.6 L/kg; half-life [15]: 3.7 h; clearance [16]: 18.3 mL/min/kg; bioavailability [17]: 27%; Ki (Coagulation factor X [18]): 0.17 nM; Binding [13]: 85.6%
CC(C)c1nccn1-c1ccc(NC(=O)c2cc(C(F)(F)F)nn2-c2ccc3onc(N)c3c2)c(F)c1,,1.6,,,,
Nc1noc2ccc(-n3nc(C(F)(F)F)cc3C(=O)Nc3ccc(-c4ccncc4S(N)(=O)=O)cc3F)cc12,740,0.1,0.54,> 4200,15.5,
Cc1nccn1-c1ccc(NC(=O)c2cc(C(F)(F)F)nn2-c2ccc3onc(N)c3c2)c(F)c1,,0.7,7.41,,24.4,Binding [13]: 98%

# More lines, main results first:
Ki (Prothrombin) [nM],Ki (Coagulation factor X [2]) [nM],Structure (SMILES),Permeability (Caco-2 [1]) [×10⁻⁶ cm/s],Ki (Serine protease 1) [nM],concentration doubling aPTT [3] [µM],further results
800,1.6,Cc1nccn1-c1ccc(NC(=O)c2cc(C(F)(F)F)nn2-c2ccc3onc(N)c3c2)c(-n2ccnc2C)c1,,,,
2300,0.16,Nc1noc2ccc(-n3nc(C(F)(F)F)cc3C(=O)Nc3ccc(-c4ccccc4S(N)(=O)=O)cc3F)cc12,< 0.1,> 1600,,
6300,0.09,CS(=O)(=O)c1ccccc1-c1ccc(NC(=O)c2cc(C(F)(F)F)nn2-c2ccc3onc(N)c3c2)c(F)c1,< 0.1,> 5200,,Ki [9]: 28000 nM; bioavailability [11]: 2%; Ki [12]: 16000 nM; Ki (Coagulation factor IX): 3500 nM; Ki (Chymotrypsinogen B): 2300 nM; Ki (Coagulation factor VII): > 15000 nM
> 21000,7.7,Cc1nccn1-c1ccc(NC(=O)c2cc(C(F)(F)F)nn2-c2ccc3onc(N)c3c2)c(C(N)=O)c1,,,,
600,0.37,Nc1noc2ccc(-n3nc(C(F)(F)F)cc3C(=O)Nc3ccc(-n4ccnc4CN4CCCC4)cc3F)cc12,23,,,
20000,6.3,Nc1noc2ccc(-n3nc(C(F)(F)F)cc3C(=O)Nc3ccc(N4CCOCC4)cc3F)cc12,,> 5200,,
3500,3,NCc1nccn1-c1ccc(NC(=O)c2cc(C(F)(F)F)nn2-c2ccc3onc(N)c3c2)c(F)c1,,,,
1100,0.6,Cc1nccn1-c1ccc(NC(=O)c2cc(C(F)(F)F)nn2-c2ccc3onc(N)c3c2)cc1,0.82,,,
